Converted amounts (≈) assume the structure as drawn.
Experiments:
Assay type in all cases: functional
Enterococcus faecalis = assay: In vitro minimum inhibitory concentration (MIC) against Enterococcus faecalis A 9808 at 37 degrees C for 18 h.
How it was run: (§1)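 Two-fold serial broth dilution in nutrient broth. Inoculum adjusted to 10^6 cfu/mL. Compounds tested from 0.0005 to 250 µg/mL.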

Escherichia coli [1] = assay: In vitro minimum inhibitory concentration (MIC) against Escherichia coli A 15119 at 37 degrees C for 18 h.; how it was run: as §1
Enterococcus faecium = assay: In vitro minimum inhibitory concentration (MIC) against Enterococcus faecium A 24885 at 37 degrees C for 18 h.; how it was run: as §1
Escherichia coli [2] = assay: Efficacy on systematic infections against Escherichia coli A 15119 after oral administration in mice; conditions: read-out: PD50
How it was run: (§2)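 Mice given compound orally after lethal systemic infection. Read-out is the oral dose protecting 50% of mice from death (PD50), reported in mg/kg.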

Klebsiella pneumoniae [3] = assay: Efficacy on systematic infections against Klebsiella pneumoniae A 9664 after oral administration in mice; conditions: read-out: PD50; how it was run: as §2
Klebsiella pneumoniae [4] = assay: In vitro minimum inhibitory concentration (MIC) against Klebsiella pneumoniae A 9664 at 37 degrees C for 18 h.; how it was run: as §1
Morganella morganii = assay: In vitro minimum inhibitory concentration (MIC) against Morganella morganii A 15153 at 37 degrees C for 18 h.; how it was run: as §1
Pseudomonas aeruginosa [5] = assay: In vitro minimum inhibitory concentration (MIC) against Pseudomonas aeruginosa A 9843 at 37 degree C for 18 h; how it was run: as §1
Pseudomonas aeruginosa [6] = assay: Efficacy on systematic infections against Pseudomonas aeruginosa A 9843 after oral administration in mice; conditions: read-out: PD50; how it was run: as §2
Staphylococcus aureus [7] = assay: Efficacy on systematic infections against Staphylococcus aureus A 9537 after oral administration in mice; conditions: read-out: PD50; how it was run: as §2
Staphylococcus aureus [8] = assay: In vitro minimum inhibitory concentration (MIC) against Staphylococcus aureus Smith A 9537 at 37 degrees C for 18 hr; how it was run: as §1
Serratia marcescens = assay: In vitro minimum inhibitory concentration (MIC) against Serratia marcescens A 20019 at 37 degrees C for 18 hr; how it was run: as §1
Enterobacter cloacae = assay: In vitro minimum inhibitory concentration (MIC) against Enterobacter cloacae A 9656 at 37 degrees C for 18 h.

Structure (SMILES)	MIC (Enterococcus faecalis) [µg/mL]	MIC (Escherichia coli [1]) [µg/mL]	MIC (Enterococcus faecium) [µg/mL]	ED50 (Escherichia coli [2]) [mg/kg]	ED50 (Klebsiella pneumoniae [3]) [mg/kg]	MIC (Klebsiella pneumoniae [4]) [µg/mL]	MIC (Morganella morganii) [µg/mL]	MIC (Pseudomonas aeruginosa [5]) [µg/mL]	ED50 (Pseudomonas aeruginosa [6]) [mg/kg]	ED50 (Staphylococcus aureus [7]) [mg/kg]	MIC (Staphylococcus aureus [8]) [µg/mL]	MIC (Serratia marcescens) [µg/mL]	MIC (Enterobacter cloacae) [µg/mL]
CC(C)(C)n1cc(C(=O)O)c(=O)c2cc(F)c(N3C[C@@H]4C[C@H]3CN4)nc21	1 (≈ 2.77 µM)	0.13 (≈ 0.361 µM)	4 (≈ 11.1 µM)	4	10.8	0.13 (≈ 0.361 µM)	0.13 (≈ 0.361 µM)	0.5 (≈ 1.39 µM)	14	0.5	0.13 (≈ 0.361 µM)	2 (≈ 5.55 µM)	0.25 (≈ 0.694 µM)
CNC1CCN(c2nc3c(cc2F)c(=O)c(C(=O)O)cn3C(C)(C)C)C1 (centres undefined)	0.5 (≈ 1.38 µM)	0.06 (≈ 0.166 µM)	8 (≈ 22.1 µM)	–	–	0.13 (≈ 0.359 µM)	0.5 (≈ 1.38 µM)	2 (≈ 5.52 µM)	–	–	0.06 (≈ 0.166 µM)	1 (≈ 2.76 µM)	0.06 (≈ 0.166 µM)
CC(C)(C)n1cc(C(=O)O)c(=O)c2cc(F)c(N3C[C@@H](N)[C@H](F)C3)nc21.CS(=O)(=O)O	0.25	0.5	2	–	–	0.5	0.5	2	–	–	0.003	0.5	0.5
CC(C)(C)n1cc(C(=O)O)c(=O)c2cc(F)c(N3CC4CCC3CN4)cc21 (centres undefined)	1 (≈ 2.68 µM)	0.5 (≈ 1.34 µM)	4 (≈ 10.7 µM)	–	–	0.25 (≈ 0.669 µM)	1 (≈ 2.68 µM)	2 (≈ 5.36 µM)	–	–	0.13 (≈ 0.348 µM)	2 (≈ 5.36 µM)	0.25 (≈ 0.669 µM)
CN1C2CCC1CN(c1nc3c(cc1F)c(=O)c(C(=O)O)cn3C(C)(C)C)C2.CS(=O)(=O)O	2	0.5	16	–	–	0.1	2	4	–	–	0.25	2	0.25
CC(C)(C)n1cc(C(=O)O)c(=O)c2cc(F)c(N3C[C@@H]4C[C@H]3CN4)cc21	4 (≈ 11.1 µM)	2 (≈ 5.56 µM)	16 (≈ 44.5 µM)	–	–	0.5 (≈ 1.39 µM)	1 (≈ 2.78 µM)	1 (≈ 2.78 µM)	23	10	0.25 (≈ 0.696 µM)	2 (≈ 5.56 µM)	0.5 (≈ 1.39 µM)
CC(C)(C)n1cc(C(=O)O)c(=O)c2cc(F)c(N3CC4CCC(C3)N4)nc21.CS(=O)(=O)O	1	0.13	4	–	–	0.13	0.5	4	–	–	0.06	1	0.25
CC(C)(C)n1cc(C(=O)O)c(=O)c2cc(F)c(N3CC4CCC3CN4)nc21 (centres undefined)	0.5 (≈ 1.34 µM)	0.13 (≈ 0.347 µM)	2 (≈ 5.34 µM)	–	–	0.13 (≈ 0.347 µM)	1 (≈ 2.67 µM)	1 (≈ 2.67 µM)	–	–	0.03 (≈ 0.0801 µM)	1 (≈ 2.67 µM)	0.06 (≈ 0.16 µM)
CC(C)(C)n1cc(C(=O)O)c(=O)c2cc(F)c(N3CCNC(CF)C3)cc21 (centres undefined)	2 (≈ 5.27 µM)	0.25 (≈ 0.659 µM)	8 (≈ 21.1 µM)	–	–	0.13 (≈ 0.343 µM)	0.5 (≈ 1.32 µM)	4 (≈ 10.5 µM)	–	–	0.13 (≈ 0.343 µM)	1 (≈ 2.64 µM)	0.13 (≈ 0.343 µM)
CC(C)(C)n1cc(C(=O)O)c(=O)c2cc(F)c(N3C[C@@H](CN)[C@H](F)C3)nc21.CS(=O)(=O)O	0.03	0.06	0.25	–	–	0.13	0.5	0.5	18	0.8	0.004	1	0.06
CC(C)(C)n1cc(C(=O)O)c(=O)c2cc(F)c(N3C4CCC3CNC4)nc21.CS(=O)(=O)O	0.5	0.06	4	–	–	0.13	0.5	2	–	–	0.06	0.5	0.25
CC(C)(C)n1cc(C(=O)O)c(=O)c2cc(F)c(N3CCC(N)C3)nc21.CS(=O)(=O)O (centres undefined)	0.25	0.13	1	1.4	2.1	0.25	1	2	3.5	1.4	0.015	0.25	0.13
CC1CN(c2nc3c(cc2F)c(=O)c(C(=O)O)cn3C(C)(C)C)CCN1C (centres undefined)	1 (≈ 2.66 µM)	0.03 (≈ 0.0797 µM)	4 (≈ 10.6 µM)	–	–	0.13 (≈ 0.345 µM)	1 (≈ 2.66 µM)	4 (≈ 10.6 µM)	–	–	0.13 (≈ 0.345 µM)	1 (≈ 2.66 µM)	0.06 (≈ 0.159 µM)
CS(=O)(=O)O.C[C@H]1CN(c2nc3c(cc2F)c(=O)c(C(=O)O)cn3C(C)(C)C)C[C@H]1N	0.13	0.25	1	2.4	4.1	0.03	0.5	0.5	9	1.6	0.015	0.25	0.13
CN(C)C1CCN(c2nc3c(cc2F)c(=O)c(C(=O)O)cn3C(C)(C)C)C1 (centres undefined)	0.5 (≈ 1.33 µM)	0.25 (≈ 0.664 µM)	8 (≈ 21.3 µM)	–	–	0.13 (≈ 0.345 µM)	0.5 (≈ 1.33 µM)	1 (≈ 2.66 µM)	–	–	0.03 (≈ 0.0797 µM)	1 (≈ 2.66 µM)	1 (≈ 2.66 µM)
CC[C@H]1CN(c2nc3c(cc2F)c(=O)c(C(=O)O)cn3C(C)(C)C)C[C@@H]1N.CS(=O)(=O)O	0.13	0.03	2	–	–	0.06	0.25	1	–	–	0.015	0.25	0.03
CC(C)(C)n1cc(C(=O)O)c(=O)c2cc(F)c(N3CCC(CN)C3)cc21 (centres undefined)	0.25 (≈ 0.692 µM)	0.25 (≈ 0.692 µM)	0.5 (≈ 1.38 µM)	–	–	0.25 (≈ 0.692 µM)	2 (≈ 5.53 µM)	0.5 (≈ 1.38 µM)	–	–	0.03 (≈ 0.083 µM)	2 (≈ 5.53 µM)	0.25 (≈ 0.692 µM)
CC(C)(C)n1cc(C(=O)O)c(=O)c2cc(F)c(N3CCC(CN)C3)nc21 (centres undefined)	0.25 (≈ 0.69 µM)	0.5 (≈ 1.38 µM)	2 (≈ 5.52 µM)	–	–	0.25 (≈ 0.69 µM)	1 (≈ 2.76 µM)	1 (≈ 2.76 µM)	–	–	0.03 (≈ 0.0828 µM)	2 (≈ 5.52 µM)	0.5 (≈ 1.38 µM)
CCNCC1CCN(c2cc3c(cc2F)c(=O)c(C(=O)O)cn3C(C)(C)C)C1 (centres undefined)	0.5 (≈ 1.28 µM)	0.25 (≈ 0.642 µM)	4 (≈ 10.3 µM)	–	–	1 (≈ 2.57 µM)	2 (≈ 5.14 µM)	8 (≈ 20.5 µM)	–	–	0.06 (≈ 0.154 µM)	8 (≈ 20.5 µM)	0.5 (≈ 1.28 µM)
CC(C)(C)n1cc(C(=O)O)c(=O)c2cc(F)c(N3CCNC(c4ccccc4)C3)nc21.CS(=O)(=O)O (centres undefined)	1	0.06	8	–	–	0.06	1	4	–	–	0.03	2	0.06
CC(C)(C)n1cc(C(=O)O)c(=O)c2cc(F)c(N3CCNC(c4ccccc4)C3)cc21.CS(=O)(=O)O (centres undefined)	0.5	0.06	4	–	–	0.25	0.5	1	–	–	0.06	2	0.13
CC[C@H]1CN(c2nc3c(cc2F)c(=O)c(C(=O)O)cn3C(C)(C)C)C[C@H]1N.Cl	0.25	0.13	2	–	–	0.13	0.5	1	–	–	0.015	0.5	0.06
